Fewer inactive variants are shown than the library holds.
B1: tRNA (parent)
chain: GUUCCGUUGGCGUAAUGGUAACGCGUCUCCCUCCUAAGGAGAAGACUGCGGGUUCGAGUCCCGUACGGAACG

Variants of: B1
Experiment: yeast fitness relative to wild type (ratio to wild type); higher = fitter; tRNA-Arg(CCU), competitive growth, 37 C, YPD
In short: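 The tRNA-Arg(CCU) gene variants were made by chemical synthesis with a 3% per-site mutation rate at 69 sites and inserted at the native genomic locus of Saccharomyces cerevisiae. After pooling, the strains were competed in YPD at 37°C for 24 hours in six parallel replicates. Gene amplicons from the start population and each end population were read by 100-nucleotide paired-end sequencing, and Darwinian fitness relative to wild type was taken from genotype frequency changes. Genotypes needed ≥ 100 starting reads, and estimates < 0.5 were set to 0.5.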

Which yeast fitness does the source give for GUUACGUUGGCGUAAUGGUAACGCAUUGCCCUGCUGAGGAGAAGACUGCGGGUUCGAGUCCCGUACGGAACG [C4A G25A C27U U28G C33G A36G] here?
Its yeast fitness is at most 0.5.

With GUUACGUUGGCGUAAUGGUAACGCGGCUCCCUCCUAAGGAGAAGACUGCGGGGUCGAGUCCCGUACGGAACG [C4A U26G U53G] as the variant, how does the yeast fitness read?
Its yeast fitness is at most 0.5.

With GUUACGUUGGCGUAAUGGUAACGCGUCUCCCUCCUAAGGAGAAGACUGCGGGUUCAAGUCCCGUACGGAACG [C4A G56A] as the variant, how does the yeast fitness read?
Its yeast fitness is 0.88.

Which yeast fitness does the source give for GUUACGUUGGCGUAAUGGUAACGCGUCUCCCUCCUAAGCAGAAGACUGAGGGUUCGAGUCCCGUACGGAACG [C4A G39C C49A] here?
Its yeast fitness is at most 0.5.

With GUUACGUUGGCGUAAUGGCAACGCGUCUCCCUCCUAAGGAGGAGACUGCGGGUUCGAGUGCCGUACGGAACG [C4A U19C A42G C60G] as the variant, how does the yeast fitness read?
Its yeast fitness is at most 0.5.

Which yeast fitness does the source give for GUUACGUUGGCGUAAUGGUAACGCGUCCCCCUCCUAAGGAGAAGACUGCGGGUUCGAGUCCCGUACGGAACG [C4A U28C] here?
The yeast fitness was 0.64.

With GUUACGUUGGCGUAAUGGUAACGCAUCUACCUCCUAGGGAGAAGACUGCCGGUUCGAGUGCCAUACGGAACG [C4A G25A C29A A37G G50C C60G G63A] as the variant, how does the yeast fitness read?
Its yeast fitness is at most 0.5.

With GUUACGUUGGCGUAAUGGUAACGCGACUCCCGCCUAAGGAGAAGACUGCGGGUUCGAGUCCCGUGCGGAACG [C4A U26A U32G A65G] as the variant, how does the yeast fitness read?
The yeast fitness was 0.793.

For GUUACGAUGGCGUAAUGGUUACGCGUGUUCCUCCUAAGGAGAAGACUGCGGGUUCGAGUCCGGUACGGAACG [C4A U7A A20U C27G C29U C62G], which yeast fitness is on record?
Its yeast fitness is 0.549.

For GUUACGUUGGCGUAAUGGUAACGCGUCUCCCUCCUAAGGAGAAGACUGCGAGUUCGAGUCCCGUACGGAACG [C4A G51A], which yeast fitness is on record?
Its yeast fitness is 0.725.

Which yeast fitness does the source give for GUUACGUUGGCGUAAUGGUAACGCGUCUCCCUCCUAAGGAGAAGACUGCGGGUUCGAGUCCCGUACGUGACG [C4A G68U A69G] here?
The yeast fitness was 0.705.

With GUUACGAUGGCGUGAUCGUAACGCGUCUCCCUCCUAAGGAGAAGACUGCGGGUUCGAGUCCCGUACGGAACG [C4A U7A A14G G17C] as the variant, how does the yeast fitness read?
Its yeast fitness is at most 0.5.

With GUUACGAUGGCGUGAUCGUAACGCGUCUCCCUCCUAAGGAGAAGACUGCGGGUUCAAGUCCUGUACGGAACG [C4A U7A A14G G17C G56A C62U] as the variant, how does the yeast fitness read?
The yeast fitness was at most 0.5.

Which yeast fitness does the source give for GUUACGUUGGCGUAAUGGUAACGCGUCUCCCUCCUAAGCAGAAGACUGCGGGUUCGAGUCCCGUAUGGAACG [C4A G39C C66U] here?
Its yeast fitness is at most 0.5.

For GUUACGAUGGCGUAAUGGUAACGCGUCUCCAUCCUAAGGAGAAGACUGCGGGUUAGAGUCCCGUACGGAACG [C4A U7A C31A C55A], which yeast fitness is on record?
The yeast fitness was 0.717.

For GUUACGUUGGCGUAAUGGGAACGCGUCUCCCUCCUAAGGAGAAGACUGCGGGUUCGAGUCCCGUACGGCACG [C4A U19G A69C], which yeast fitness is on record?
Its yeast fitness is 0.587.

For GUUACGUUGGCGUAAUGGUAACGCGACUCCCGCCUAAGGAGCAGACUGCGGGUUCGUGUCCCGUACGGAACG [C4A U26A U32G A42C A57U], which yeast fitness is on record?
Its yeast fitness is at most 0.5.

With GUUACGUUGGCGUAAUGGUAACGCGUCUCCCUCCUAAGGAAAAGUCUGCGGGUUCGAUUACCGUACGGAACG [C4A G41A A45U G58U C60A] as the variant, how does the yeast fitness read?
Its yeast fitness is at most 0.5.

For GUUACGUUGGCGUAAUGGUAACGCGUCUCCCUCCUAAGGAGAAGACUGCGGAUUCGAGUCCCGUACGGAACG [C4A G52A], which yeast fitness is on record?
Its yeast fitness is 0.884.

With GUUACGAUGGCGAAAUGGUAACGCGUCUCACUCCUAAGGAGAAGACUGCGGGUUCGAGUCCCGCACGGAACG [C4A U7A U13A C30A U64C] as the variant, how does the yeast fitness read?
Its yeast fitness is 0.56.

Which yeast fitness does the source give for GUUACGAUGGCGUAAUGGUAACGCGUCUCCCUCCCAAGGAGAAGACUGCGGGUUCGAGUCCCGUACGGAACG [C4A U7A U35C] here?
The yeast fitness was at most 0.5.

With GUUACGUUGGCGUAAUGGUAACGCGUCUCCCUCCUAAGGAGAAGACUGCGGGUUCGAGUCCCGUACCGAACG [C4A G67C] as the variant, how does the yeast fitness read?
Its yeast fitness is 0.69.

For GUUACGUUGGCGUAAUGGUAACGCGGCUCCCUCCUAAGGAGAACACUGCGGGUUCCAAUCCCGUACGCAACG [C4A U26G G44C G56C G58A G68C], which yeast fitness is on record?
The yeast fitness was at most 0.5.

With GUUACGUCGGCGUAAUGGUAACGCGUCUCCCUCCUAAGGAGAAGACCGCGGGUUCGAGUCCCGUACGGAACG [C4A U8C U47C] as the variant, how does the yeast fitness read?
Its yeast fitness is 0.579.

With GUUACGAUGGCGUAAUGGUAACGCGUCUCCAUCCUAAGGAGAAGACUGCGGGUACGAGUCCCGUACGGAACG [C4A U7A C31A U54A] as the variant, how does the yeast fitness read?
The yeast fitness was at most 0.5.

For GUUACGUUGGCGCAAUGGUAACGCGUCUCCGUCCUAAGGAGAACACUGCGGAUUCGAAUCCCGUACGGAACG [C4A U13C C31G G44C G52A G58A], which yeast fitness is on record?
The yeast fitness was at most 0.5.

For GUUACGUUGGCGUAAUGGUAACGCGUCUCCCUCCUAAGGAGAAGACUGCGCGUACCAGUCCCGUACGGAACG [C4A G51C U54A G56C], which yeast fitness is on record?
Its yeast fitness is at most 0.5.

With GUUACGUUGGCGAAAUGAUAACGCGUCUCCCUCCUAAGGAGAAGACUGCGGGUUCGAGUCCCGUACGCAACG [C4A U13A G18A G68C] as the variant, how does the yeast fitness read?
The yeast fitness was at most 0.5.

For GUUACGUUGGCGUAAUGGUAACGCUUCUCCCUCCUAAGGAGAAGACUGCGGGUUCGAGUCCCGUCCGGAACG [C4A G25U A65C], which yeast fitness is on record?
The yeast fitness was at most 0.5.

For GUUACGUCGACGUAAUGGUAACGCGUCUCCCUCCUAAGGAGCAGACUGCGGGUUCGAGUCCCGUACGGAACG [C4A U8C G10A A42C], which yeast fitness is on record?
Its yeast fitness is at most 0.5.

Which yeast fitness does the source give for GUUACGUUGGCGUAAUGGUAACGCGCCUCCCUCCUAAGGAGAAGACUGCGGGUUCGAGUCCCGUACGGAACG [C4A U26C] here?
The yeast fitness was 0.972.

With GUUACGCUGGCGUAAUGGUACUGCGUCUCCCUCCUAAGGAGAAGACUGCCGGUUCGAGUCCCGUACGGAUCG [C4A U7C A21C C22U G50C A70U] as the variant, how does the yeast fitness read?
Its yeast fitness is at most 0.5.

With GUUACGUUGGCGUAAUGGUAACGCGGCUCCCUCCUAAGGAGAACACUGCGGGUUCGAAUCCCGUACGCAACG [C4A U26G G44C G58A G68C] as the variant, how does the yeast fitness read?
The yeast fitness was 0.558.

For GUUACGUUGGCGUAAUGGUAACGCGUCACCCUCCUAAGGAGAAGACUGCGGGUUCGAGUCCUGUAAGGAACG [C4A U28A C62U C66A], which yeast fitness is on record?
The yeast fitness was at most 0.5.

Which yeast fitness does the source give for GUUACGUUGGCGUAAAGGUAACGCGUCUGCCCCCUAAGGAGAAGACUGCGGGUUUGAGUCCCGUAUGGAACG [C4A U16A C29G U32C C55U C66U] here?
Its yeast fitness is at most 0.5.

With GUUACGUUGGCGGAAUGGUAACGCGUCUCCCGCCUAAGGAGAAGACUGCGGGUUUGAGUCCCCUACGGAACG [C4A U13G U32G C55U G63C] as the variant, how does the yeast fitness read?
The yeast fitness was at most 0.5.

For GUUACGAUGGCGUAAUGGUAACGCGUCUCCCUCCUAAGGAGAAGAUUGCGGGUUCGAGUCCCGUACGGAACG [C4A U7A C46U], which yeast fitness is on record?
Its yeast fitness is at most 0.5.

From the RNAGym collection of RNA variant scans (doi:10.1126/science.aae0568)
